High-throughput results from PubChem BioAssay.
SR-BI HDL uptake: inhibitors of SR-BI mediated HDL lipid uptake, primary screen, ldlA[mSR-BI] cells, fluorescence, single point; Scavenger receptor class B member 1 (Mus musculus), Q61009; ldlA[mSR-BI] CHO cells, DiI-HDL uptake fluorescence, 3 h; inhibition, % at 12.5 µM; 0.96% of 320,000 active; AID 488896, 2010;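 active means mean replicate inhibition of at least 70% and a set share of replicates each scoring 70 or more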;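 further: 0% = median of neutral control wells and 100% = median of positive control wells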
FXN GAA850 act: FXN promoter activators, primary screen, cell-based, luciferase luminescence, HEK293 lucGAA850; HEK293 lucGAA850 FXN promoter luciferase reporter, 24 h; percent of 10 µM SAHA response; activation, % at 6 µM; 0.56% of 360,000 active; AID 540364, 2011;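 active means activation above the average of all compounds screened plus 3 SD, cutoff fixed separately per campaign, cut at about 7.5% in these data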;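 further: 0% = DMSO wells and 100% = 10 µM SAHA wells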
SR-BI DiI-HDL act: activators of SR-BI mediated DiI-HDL uptake, primary screen, ldlA[mSR-BI] CHO cells, DiI fluorescence; 3 h; 100 = double the neutral-control signal; activation, % at 12.5 µM; 0.096% of 320,000 active;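 active means mean replicate activation of at least 60% and every replicate at or above 60%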;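 further: 0% = median plate neutral-control signal and 100% = twice that signal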
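Assay system: LDL receptor-deficient CHO ldlA cells overexpressing murine SR-BI / Medium: BSA-supplemented, HEPES-buffered Ham's F12, pH 7.4 / Probe or stimulus: DiI-labelled HDL at 10 µg/mL final / Timing: compound with DiI-HDL co-incubation, 3 h at 37 °C / Technique: bottom-read cell fluorescence after medium removal, ex 550/em 595 nm / Measure: HDL uptake via cellular fluorescence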
HIF act: HIF pathway transcriptional activators, primary screen, cell-based, U2OS HRE-luciferase, luminescence; U2OS HRE-luciferase reporter; normalized: DMSO 0%, desferrioxamine 100%; activation, % at 7.5 µM (by protocol); 0.32% of 300,000 active; AID 1910, 2009;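 active means mean activation of at least 10% of the iron chelator positive control signal, with at least half of replicates also reaching 10%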
AHR act: AHR activators, primary screen, cell-based, luminescence, luciferase reporter, human | activation, % at 5 µM | AID 2796, 2010 | 2.5% of 320,000 active | AHR-responsive luciferase reporter cells | Aryl hydrocarbon receptor (Homo sapiens), P35869; in the data active means activation above about 47%;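 further: 0% = vehicle wells and 100% = reference agonist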
Target sequence (P35869 whole entry, looked up): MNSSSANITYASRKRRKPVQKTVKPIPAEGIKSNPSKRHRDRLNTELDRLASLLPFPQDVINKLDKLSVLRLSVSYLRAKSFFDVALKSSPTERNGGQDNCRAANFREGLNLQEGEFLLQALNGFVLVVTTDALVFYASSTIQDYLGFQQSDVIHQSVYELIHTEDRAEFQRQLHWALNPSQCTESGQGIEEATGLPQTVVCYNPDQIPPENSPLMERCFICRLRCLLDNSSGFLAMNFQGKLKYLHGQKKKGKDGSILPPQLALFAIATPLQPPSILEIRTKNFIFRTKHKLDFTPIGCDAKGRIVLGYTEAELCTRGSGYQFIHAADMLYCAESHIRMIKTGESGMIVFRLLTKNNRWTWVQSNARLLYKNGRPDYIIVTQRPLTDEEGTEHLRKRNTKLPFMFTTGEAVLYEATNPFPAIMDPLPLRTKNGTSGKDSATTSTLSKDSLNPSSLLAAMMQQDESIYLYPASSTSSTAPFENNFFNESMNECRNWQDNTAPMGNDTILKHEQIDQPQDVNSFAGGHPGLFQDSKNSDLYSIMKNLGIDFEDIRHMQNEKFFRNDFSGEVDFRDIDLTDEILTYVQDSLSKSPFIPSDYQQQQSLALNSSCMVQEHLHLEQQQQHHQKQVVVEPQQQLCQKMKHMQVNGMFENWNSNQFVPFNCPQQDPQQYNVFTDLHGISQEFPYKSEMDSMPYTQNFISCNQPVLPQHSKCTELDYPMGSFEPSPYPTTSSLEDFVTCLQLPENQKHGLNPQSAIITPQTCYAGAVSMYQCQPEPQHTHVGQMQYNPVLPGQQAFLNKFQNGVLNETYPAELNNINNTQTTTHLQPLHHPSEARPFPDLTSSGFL
ABCB6 inh 2: ABCB6 transporter inhibitors, primary screen, K562-ABCB6 cells, flow cytometry, MLPCN library. ATP-binding cassette sub-family B member 6 (Homo sapiens), Q9NP58. K562-ABCB6 porphyrin accumulation, 1 h; hits give low values. fluorescence ratio to DMSO, % at 10 µM. 0.19% of 360,000 active. AID 602162, 2011;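 active means fluorescence ratio to DMSO below 75%, the collection mean minus 3 SD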;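 further: signal is porphyrin accumulated inside mitochondria; 100% equals median channel fluorescence of DMSO control wells; lower ratio means ABCB6 inhibition with less porphyrin fluorescence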
* = called active by the depositor; / = not tested or not shown. Sampled rows, rich in hits. Any-hit rate of the full collection: about 3.9%.

SMILES | SR-BI HDL uptake | FXN GAA850 act | SR-BI DiI-HDL act | HIF act | AHR act | ABCB6 inh 2
O=C1OC(c2ccc(F)cc2)CC1CN1CCOCC1 (centres undefined) | / | / | / | / | / | 97
O=C(O)c1cccc(N2CCCC2=O)c1 | -25 | 0 | 25 | 47* | -1 | 108
Cc1c(-c2cc(C(=O)O)no2)cnn1C | -6 | 3 | 6 | 0 | 19 | 98
Cc1cc(NC(=O)c2cccnc2Cl)ccc1NC(=O)c1cc2ccccc2o1 | 77* | 0 | -77 | -1 | -5 | 100
CC(C)CN(/C=N/c1sc2c(c1C#N)CCCCC2)CC(C)C | 23 | 0 | -23 | 0 | 10 | 97
CCCCCc1cc(=O)oc2c(C(CCN3CCCCC3)c3cc(OC)c(OC)c(OC)c3)c(OC)cc(OC)c12 (centres undefined) | -62 | -3 | 62* | -2 | 3 | 99
O=C(Nc1ccccn1)c1cc(-c2cccnc2)nc2ccc(Br)cc12 | 19 | -1 | -19 | -1 | 18 | 98
O=C(NCc1ccco1)c1ccc(S(=O)(=O)N2CCCc3ccccc32)cc1 | 76* | 2 | -76 | 0 | 2 | 94
Cc1cnc(C(=O)NCCc2ccc(Cl)cc2)cn1 | -7 | 5 | 7 | 4 | / | 95
C/C(=N/Nc1ccnc2cc(Cl)ccc12)c1ccc(N)cc1 | 27 | 1 | -27 | 1 | 57* | 99
Cc1onc(-c2c(F)cccc2Cl)c1C(=O)Nc1nc2ccccc2[nH]1 | 39 | -2 | -39 | 0 | 48* | 108
Cc1cc(C(F)(F)F)c(C#N)c(SCC(=O)Nc2nc3ccccc3s2)n1 | / | -8 | / | 0 | 57* | 286
CCc1nn2c(N)c(/C=C3\C=Nc4ccccc43)c(=O)nc2s1 | -4 | 0 | 4 | 0 | 7 | 110
C(=N\Nc1nc2ccccc2s1)/c1ccc2c(c1)OCO2 | 16 | 5 | -16 | 2 | 112* | 96
Cc1cnc(C(=O)Nc2cccc(-c3nnc4n3CCCCC4)c2)cn1 | -17 | -1 | 17 | 0 | 14 | 102
C=CCn1c(SCc2ccc(F)cc2)nc2c1c(=O)[nH]c(=O)n2C | -3 | 23* | 3 | 0 | 0 | 99
CS(=O)(=O)c1ccc(C(=O)OCC(=O)NC23CC4CC(CC(C4)C2)C3)cc1[N+](=O)[O-] | 23 | 12* | -23 | 3 | -2 | 105
Cc1ccccc1CCNC(=O)C1CCCN(c2cnccn2)C1 (centres undefined) | 2 | 0 | -2 | 0 | 48* | 101
Fc1cccc(Cl)c1/C=C/c1cnc2ccccc2n1 | -12 | 3 | 12 | 2 | 66* | 112
CCCC(=O)Nc1ccc(C(=O)n2nnc3ccccc32)cc1 | -8 | 0 | / | 0 | 3 | 98
CCCNc1ncnc2nc[nH]c12 | -23 | 0 | 23 | 0 | 2 | 98
CCN(CC)S(=O)(=O)c1ccc(Cl)c(NC(=O)COC(=O)C2CCCCC2)c1 | 20 | 1 | -20 | / | -1 | 90
Nc1ccccc1-c1nnc(-c2ccc(-c3ccccc3)cc2)o1 | 0 | 6 | 0 | 3 | 76* | 93
c1cncc(N=c2scc(-c3cccc4ccccc34)n2CCCn2ccnc2)c1 | -24 | 1 | 24 | 0 | 56* | 91
Cn1nccc1C(=O)Nc1sc2c(c1C#N)CCCC2 | 8 | 6 | -8 | 3 | 30 | 91
SMILES | SR-BI HDL uptake | FXN GAA850 act | SR-BI DiI-HDL act | HIF act | AHR act | ABCB6 inh 2
O=C(c1cccs1)N1CCCC(c2nc3c(nnn3Cc3cccc(Cl)c3)c(=O)[nH]2)C1 (centres undefined) | 0 | 0 | 0 | 0 | 1 | 95
O=C(Nc1nccs1)c1cc(-c2ccccc2)nc2ccccc12 | 17 | 0 | -17 | 0 | 25 | 99
O=C(c1ccc(Cn2cc([N+](=O)[O-])cn2)o1)N1N=C(C(F)F)CC1(O)C(F)F (centres undefined) | -10 | -2 | 10 | 0 | 5 | 99
C/C(=N/Nc1ccnc2cc(Cl)ccc12)c1ccc(O)cc1 | 39 | -1 | -39 | 1 | 56* | 105
COc1ccc(/C=N/n2c(-c3cccs3)n[nH]c2=S)cc1 | -6 | -1 | 6 | 0 | -5 | 86
CC(=O)N1c2ccc(S(=O)(=O)NCCC(=O)N(C)Cc3ccccc3)cc2CC1C (centres undefined) | 15 | -1 | -15 | / | 2 | 96
CCOc1cc(NC(=S)NC)c(OCC)cc1NC(=O)c1ccc(OC)cc1 | 82* | 0 | -82 | 0 | 4 | 100
O=C(NC(=S)NNC(=O)c1ccccc1O)c1cccc([N+](=O)[O-])c1 | 109* | 3 | -109 | 0 | -1 | 91
CC1(C(=O)NS(=O)(=O)c2ccc(Cl)cc2)CCN1C(=O)C1(c2ccccc2)CCCC1 (centres undefined) | / | -2 | / | / | / | 101
CCc1c(C(=O)Nc2ccc(OC)c(Cl)c2)[nH]c(C)c1C(C)=O | 62 | -2 | -62 | 0 | 18 | 94
c1cc2c3c(cccc3c1)NC1(CCCCCC1)N2 | 22 | 1 | -22 | -1 | 16 | 109
CCOC(=O)c1c(C)c(C(=O)NCc2ccco2)c(C)n1Cc1ccccc1 | 0 | 1 | 0 | -1 | 0 | 95
CCc1nnc(NC(=O)/C=C/c2cccs2)s1 | 4 | 2 | -4 | 1 | 52* | 92
Clc1cccc(-c2nnc(-c3ccccc3)o2)c1 | -2 | 1 | 2 | 1 | 65* | 119
CS(=O)(=O)N1CCC2CC1c1cc(-c3ccccc3)ccc12 (centres undefined) | 4 | 1 | -4 | / | / | 107
COc1ccccc1C1=NOC(COC(=O)c2ccc(Br)cc2)C1 (centres undefined) | -4 | 6 | 4 | 0 | 15 | 108
CCCCC(CC)C(=O)NCC(C)NC(=O)C(CC)CCCC (centres undefined) | -36 | 1 | 36 | 0 | 1 | 93
COc1ccc2oc(/C=C/N(C)C)c(C(=O)c3ccc(Cl)cc3)c2c1 | 78* | 4 | -78 | 0 | 5 | 104
O=C(N/N=C/c1cc(Br)ccc1O)c1cccc(N2CCCC2=O)c1 | 106* | -4 | -106 | 42* | 19 | 94
COc1ccc(OC)c2sc(N(CCCN(C)C)C(=O)CCS(=O)(=O)c3ccccc3)nc12 | -44 | 31* | 44 | -1 | 0 | 97
C/C(CC(=O)NCc1ccc(F)cc1)=N\NC(N)=S | 87* | 1 | -87 | -1 | 2 | 104
C(=N\Nc1nc2ccccc2s1)/c1ccccn1 | / | / | / | -1 | 27 | /
